Measured values: publication PMC11000255 (Journal of the American Chemical Society, 2024)
Read-outs that look alike come from different tables or passages of the source.

Columns and labels:
[1] = molecular target: kynurenine-oxoglutarate transaminase 3 (KYAT3) (Homo sapiens, UniProt Q6YP21); assay: TMT18plex lysine ligandability profiling, KYAT3; format: binding; details: 100 μM, 8 h, breast cancer cells
Summary of the method: (§1)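 Live MDA-MB-231 or MDA-MB-436 breast cancer cells were exposed to the test compound (100 µM, 8 h) or DMSO vehicle. Lysates (soluble and insoluble fractions) were chased with a desthiobiotin-tagged lysine-specific STP ester probe, trypsin-digested, streptavidin-enriched and quantified by TMTpro-18plex. Lysines had to be quantified in all biological triplicates and TMT channels. A lysine counted as liganded at ≥60% loss of probe enrichment relative to DMSO.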

nucleostemin (GNL3) = nucleostemin (GNL3) (Homo sapiens, UniProt Q9BVP2); assay: TMT18plex lysine ligandability profiling, GNL3; format: binding; details: 100 μM, 8 h, breast cancer cells
Summary of the method: as §1

ABHD12 = molecular target: T1, ABHD12 (Homo sapiens, UniProt Q8N2K0); assay: TMT18plex lysine ligandability profiling, ABHD12; format: binding; details: both MDA-MB-231 and MDA-MB-436 cell lines
T1 sequence (Q8N2K0 1-398): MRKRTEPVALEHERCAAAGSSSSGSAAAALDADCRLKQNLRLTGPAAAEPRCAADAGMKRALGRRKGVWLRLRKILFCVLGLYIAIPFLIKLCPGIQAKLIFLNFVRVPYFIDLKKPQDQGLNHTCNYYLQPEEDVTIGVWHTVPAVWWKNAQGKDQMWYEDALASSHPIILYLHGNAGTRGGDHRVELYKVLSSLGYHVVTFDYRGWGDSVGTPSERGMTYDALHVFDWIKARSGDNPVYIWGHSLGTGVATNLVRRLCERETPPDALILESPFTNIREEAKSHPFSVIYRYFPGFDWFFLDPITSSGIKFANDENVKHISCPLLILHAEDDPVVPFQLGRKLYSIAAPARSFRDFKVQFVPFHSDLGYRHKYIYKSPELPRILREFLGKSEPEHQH
Summary of the method: as §1

PFKL = PFKL (Homo sapiens, UniProt P17858); assay: TMT18plex lysine ligandability profiling, PFKL; format: binding; details: 100 μM, 8 h, breast cancer cells
PFKP = PFKP (Homo sapiens, UniProt Q01813); assay: TMT18plex lysine ligandability profiling, PFKP; format: binding; details: 100 μM, 8 h, breast cancer cells
Summary of the method: as §1

WT-ABHD12 = molecular target: T2, WT-ABHD12 (Homo sapiens, UniProt Q8N2K0); assay: LC/MS-based LPS hydrolysis assay, WT-ABHD12 in HEK293T cell lysates; format: biochemical; details: read-out: apparent IC50, inhibition of LPS hydrolysis activity; WT-ABHD12
T2 sequence (Q8N2K0 1-398): T1 sequence (Q8N2K0 1-398)
Summary of the method: (§2)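 Recombinant ABHD12 (WT, S246A and K373 mutants) was expressed in HEK293T cells and used as cell lysate. Lysate was preincubated with the test compound (single-point 100 µM, or a dose series; 1 h, 37 °C), then given 17:1 LPS substrate (100 µM, 20 min, 37 °C).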

K373R-ABHD12 = K373R-ABHD12 (Homo sapiens, UniProt Q8N2K0, K373R); assay: LC/MS-based LPS hydrolysis assay, K373R-ABHD12 in HEK293T cell lysates; format: biochemical; details: read-out: IC50, inhibition of LPS hydrolysis activity; K373R-ABHD12 mutant
Summary of the method: as §2

MDA-MB-231 cells = assay: untargeted lipidomics profiling of treated cells; format: cell-based, human; details: 100 μM, 8 h
WT-PFKL = WT-PFKL (Homo sapiens, UniProt P17858); assay: enzyme-coupled F6P phosphorylation assay, WT-PFKL in HEK293T cell lysates; format: biochemical; details: read-out: apparent IC50, inhibition of PFKL activity
K681R-PFKL = K681R-PFKL (Homo sapiens, UniProt P17858, K681R); assay: enzyme-coupled F6P phosphorylation assay, K681R-PFKL; format: biochemical; details: read-out: IC50, inhibition of PFKL activity
K677R-PFKL = K677R-PFKL (Homo sapiens, UniProt P17858, K677R); assay: enzyme-coupled F6P phosphorylation assay, K677R-PFKL; format: biochemical; details: read-out: IC50, inhibition of PFKL activity
K677R/K681R-PFKL = K677R/K681R-PFKL (Homo sapiens, UniProt P17858, K677R/K681R); assay: enzyme-coupled F6P phosphorylation assay, K677R/K681R-PFKL double mutant; format: biochemical; details: read-out: IC50, inhibition of PFKL activity
K677R/K681R/K315R-PFKL = K677R/K681R/K315R-PFKL (Homo sapiens, UniProt P17858, K315R/K677R/K681R); assay: enzyme-coupled F6P phosphorylation assay, K677R/K681R/K315R-PFKL triple mutant; format: biochemical; details: read-out: IC50, inhibition of PFKL activity
WT-PFKP [2] = molecular target: T3, WT-PFKP (Homo sapiens, UniProt Q01813); format: binding
T3 sequence (Q01813 1-784): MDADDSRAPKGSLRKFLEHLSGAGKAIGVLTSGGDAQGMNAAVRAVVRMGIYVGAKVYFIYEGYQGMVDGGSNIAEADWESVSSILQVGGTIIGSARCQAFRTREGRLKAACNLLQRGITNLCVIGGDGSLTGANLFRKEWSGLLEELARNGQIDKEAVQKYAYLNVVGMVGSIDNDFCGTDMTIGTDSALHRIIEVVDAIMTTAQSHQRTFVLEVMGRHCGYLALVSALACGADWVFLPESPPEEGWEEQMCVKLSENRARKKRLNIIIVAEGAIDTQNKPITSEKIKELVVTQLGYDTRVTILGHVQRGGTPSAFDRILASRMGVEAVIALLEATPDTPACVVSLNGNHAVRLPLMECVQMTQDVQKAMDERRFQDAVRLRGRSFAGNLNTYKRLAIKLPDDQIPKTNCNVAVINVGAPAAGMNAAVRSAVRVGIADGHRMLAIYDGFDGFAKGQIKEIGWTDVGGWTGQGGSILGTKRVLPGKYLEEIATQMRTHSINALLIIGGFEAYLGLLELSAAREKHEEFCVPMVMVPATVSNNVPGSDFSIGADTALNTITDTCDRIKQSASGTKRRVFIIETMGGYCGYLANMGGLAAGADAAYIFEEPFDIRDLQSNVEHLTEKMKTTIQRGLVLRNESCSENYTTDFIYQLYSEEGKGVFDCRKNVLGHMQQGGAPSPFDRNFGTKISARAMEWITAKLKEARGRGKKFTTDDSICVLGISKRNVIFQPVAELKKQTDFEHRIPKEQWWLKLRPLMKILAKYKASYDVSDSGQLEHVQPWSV

WT-PFKP [3] = molecular target: T3, WT-PFKP; assay: F6P phosphorylation assay, WT-PFKP in HEK293T cell lysates; format: biochemical; details: read-out: IC50, inhibition of PFKP activity
K688R-PFKP = K688R-PFKP (Homo sapiens, UniProt Q01813, K688R); assay: F6P phosphorylation assay, K688R-PFKP in HEK293T cell lysates; format: biochemical; details: read-out: IC50, inhibition of PFKP activity; K688R-PFKP variant
Chain of K688R-PFKP (Q01813 whole entry K688R): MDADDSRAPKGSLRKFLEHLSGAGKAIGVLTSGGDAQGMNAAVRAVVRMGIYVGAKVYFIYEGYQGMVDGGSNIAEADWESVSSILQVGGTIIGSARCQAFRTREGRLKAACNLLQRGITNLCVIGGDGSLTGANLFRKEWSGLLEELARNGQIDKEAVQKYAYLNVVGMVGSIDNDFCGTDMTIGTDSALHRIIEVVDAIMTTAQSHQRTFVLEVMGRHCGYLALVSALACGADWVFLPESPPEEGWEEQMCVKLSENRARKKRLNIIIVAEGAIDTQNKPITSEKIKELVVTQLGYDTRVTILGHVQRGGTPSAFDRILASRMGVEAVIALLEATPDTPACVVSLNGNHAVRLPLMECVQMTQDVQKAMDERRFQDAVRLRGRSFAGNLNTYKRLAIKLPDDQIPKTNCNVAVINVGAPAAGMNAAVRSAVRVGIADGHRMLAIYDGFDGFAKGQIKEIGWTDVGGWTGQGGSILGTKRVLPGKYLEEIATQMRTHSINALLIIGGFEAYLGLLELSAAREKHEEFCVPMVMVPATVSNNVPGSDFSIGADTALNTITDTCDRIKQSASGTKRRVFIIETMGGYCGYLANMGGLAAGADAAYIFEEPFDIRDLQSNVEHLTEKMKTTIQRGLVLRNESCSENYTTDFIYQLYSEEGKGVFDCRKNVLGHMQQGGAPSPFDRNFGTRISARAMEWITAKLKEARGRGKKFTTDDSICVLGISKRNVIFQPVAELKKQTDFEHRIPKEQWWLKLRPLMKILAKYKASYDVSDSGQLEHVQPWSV

Chain of PFKL (P17858 whole entry): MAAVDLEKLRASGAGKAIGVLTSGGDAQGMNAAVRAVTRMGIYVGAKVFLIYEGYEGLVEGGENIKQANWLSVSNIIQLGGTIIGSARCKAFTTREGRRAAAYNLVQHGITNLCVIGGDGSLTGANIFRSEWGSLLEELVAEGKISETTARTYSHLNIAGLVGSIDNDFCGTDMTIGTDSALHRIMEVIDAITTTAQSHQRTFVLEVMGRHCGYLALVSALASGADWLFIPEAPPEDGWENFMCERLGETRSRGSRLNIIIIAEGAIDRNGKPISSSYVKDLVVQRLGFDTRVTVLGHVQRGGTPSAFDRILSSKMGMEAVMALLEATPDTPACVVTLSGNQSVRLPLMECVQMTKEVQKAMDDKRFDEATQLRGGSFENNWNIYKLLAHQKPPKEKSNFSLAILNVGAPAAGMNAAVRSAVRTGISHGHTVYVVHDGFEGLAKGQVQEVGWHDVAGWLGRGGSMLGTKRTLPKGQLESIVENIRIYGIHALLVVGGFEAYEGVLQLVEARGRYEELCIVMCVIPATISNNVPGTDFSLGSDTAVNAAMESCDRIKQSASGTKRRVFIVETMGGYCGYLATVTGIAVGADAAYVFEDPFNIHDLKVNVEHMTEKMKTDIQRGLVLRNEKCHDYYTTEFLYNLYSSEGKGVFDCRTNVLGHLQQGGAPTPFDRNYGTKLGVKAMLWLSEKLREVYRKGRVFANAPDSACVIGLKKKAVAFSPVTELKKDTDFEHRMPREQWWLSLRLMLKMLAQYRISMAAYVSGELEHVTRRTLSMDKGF
Chain of nucleostemin (GNL3) (Q9BVP2 whole entry): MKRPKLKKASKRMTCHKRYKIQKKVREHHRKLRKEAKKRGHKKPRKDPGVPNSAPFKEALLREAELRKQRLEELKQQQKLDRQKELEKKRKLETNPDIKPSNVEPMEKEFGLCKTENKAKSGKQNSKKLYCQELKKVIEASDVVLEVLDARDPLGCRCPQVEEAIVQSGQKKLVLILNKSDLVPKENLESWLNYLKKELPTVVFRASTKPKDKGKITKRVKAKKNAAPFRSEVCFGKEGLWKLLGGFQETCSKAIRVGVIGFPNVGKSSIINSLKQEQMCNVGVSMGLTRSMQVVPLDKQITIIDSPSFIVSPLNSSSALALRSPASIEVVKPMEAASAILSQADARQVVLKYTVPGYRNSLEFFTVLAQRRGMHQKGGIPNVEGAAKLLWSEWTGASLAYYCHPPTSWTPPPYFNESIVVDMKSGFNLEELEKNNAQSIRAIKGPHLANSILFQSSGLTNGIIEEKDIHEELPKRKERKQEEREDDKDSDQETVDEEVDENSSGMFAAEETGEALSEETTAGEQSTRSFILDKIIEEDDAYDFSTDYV
Chain of K677R/K681R-PFKL (P17858 whole entry K677R/K681R): as the sequence (P17858 whole entry) above, with K677R, K681R counted along it
Chain of K681R-PFKL (P17858 whole entry K681R): as the sequence (P17858 whole entry) above, with K681R counted along it
Chain of K677R-PFKL (P17858 whole entry K677R): as the sequence (P17858 whole entry) above, with K677R counted along it
Chain of WT-PFKL (P17858 whole entry): as the sequence (P17858 whole entry) above
Chain of K373R-ABHD12 (Q8N2K0 whole entry K373R): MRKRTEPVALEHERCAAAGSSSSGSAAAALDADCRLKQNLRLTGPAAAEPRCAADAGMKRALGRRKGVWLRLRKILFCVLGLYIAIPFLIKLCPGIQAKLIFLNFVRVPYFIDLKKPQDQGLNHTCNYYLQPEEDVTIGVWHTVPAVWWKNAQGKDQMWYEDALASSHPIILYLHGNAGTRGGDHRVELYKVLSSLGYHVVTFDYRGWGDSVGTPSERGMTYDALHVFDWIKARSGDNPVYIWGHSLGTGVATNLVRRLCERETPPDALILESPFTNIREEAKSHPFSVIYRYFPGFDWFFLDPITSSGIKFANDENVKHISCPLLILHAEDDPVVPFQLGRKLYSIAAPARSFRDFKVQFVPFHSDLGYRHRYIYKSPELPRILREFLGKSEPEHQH
Chain of K677R/K681R/K315R-PFKL (P17858 whole entry K315R/K677R/K681R): as the sequence (P17858 whole entry) above, with K315R, K677R, K681R counted along it
Chain of kynurenine-oxoglutarate transaminase 3 (KYAT3) (Q6YP21 whole entry): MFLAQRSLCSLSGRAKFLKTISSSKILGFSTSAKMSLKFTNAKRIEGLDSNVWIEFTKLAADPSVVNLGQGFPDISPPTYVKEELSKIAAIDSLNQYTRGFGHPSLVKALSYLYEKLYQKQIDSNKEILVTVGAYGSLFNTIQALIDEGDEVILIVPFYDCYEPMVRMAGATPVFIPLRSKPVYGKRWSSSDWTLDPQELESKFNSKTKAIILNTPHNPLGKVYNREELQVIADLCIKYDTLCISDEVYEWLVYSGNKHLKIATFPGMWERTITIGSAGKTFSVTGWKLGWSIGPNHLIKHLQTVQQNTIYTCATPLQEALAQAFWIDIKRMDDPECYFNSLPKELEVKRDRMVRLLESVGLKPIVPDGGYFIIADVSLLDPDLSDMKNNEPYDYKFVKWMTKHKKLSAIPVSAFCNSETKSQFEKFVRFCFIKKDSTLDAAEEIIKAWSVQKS

ligandability of K330 in KYAT3 [1]: 28%
ligandability of K20 in GNL3 (nucleostemin (GNL3)): 74%
ligandability of K373 in ABHD12 (ABHD12): 66%
ligandability of K677 in PFKL (PFKL): 65%
ligandability of K681 in PFKL (PFKL): 60%
ligandability of K688 in PFKP (PFKP): 60%
IC50 (WT-ABHD12): 18.1 µM
IC50 (K373R-ABHD12): > 100 µM
IC50 (WT-PFKL): 4.6 µM
IC50 (K681R-PFKL): 7 µM
IC50 (K677R-PFKL): 8.6 µM
IC50 (K677R/K681R-PFKL): 78.5 µM
IC50 (K677R/K681R/K315R-PFKL): > 100 µM
fold reduction in potency versus enantiomer (+)-guadial B (WT-PFKP [2]; P1 probe labeling blockade): ~10 fold
IC50 (WT-PFKP [2]; read-out: apparent IC50, blockade of P1 probe labeling, WT-PFKP): 13.8 µM
IC50 (WT-PFKP [3]): 3.8 µM
IC50 (K688R-PFKP): > 100 µM
Compound: CC1(C)[C@@H]2C[C@H]3[C@H](c4ccccc4)c4c(O)c(C=O)c(O)c(C=O)c4O[C@@]3(C)[C@H]1C2 [(−)-guadial B]
levels of monoacylglycerophosphoserine LPS(18:0) (MDA-MB-231 cells): significantly elevated levels
levels of stearic acid FA(18:0) (MDA-MB-231 cells): concurrent reduction
